Measured values reported in ChEMBL document CHEMBL1143146, “Multicomponent reactions in fungicide research: the discovery of mandipropamid” (2008).
Converted amounts (≈) assume the structure as drawn.

Assays:
Phytophthora infestans = experiment: Antifungal activity against Phytophthora infestans in tomato late blight after 4 days; format: functional; conditions: 96 h
How it was run: (§1)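 Greenhouse trials on whole plants. Disease incidence read after incubation at 20 °C and 95% relative humidity: 4 days on tomato, 6 days on grape. Potency is given as EC80, the concentration in mg L-1 (ppm) giving 80% activity.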

Plasmopara viticola = experiment: Antifungal activity against Plasmopara viticola in grape downy mildew after 6 days; format: functional; conditions: 144 h; how it was run: as §1

Row | Compound | EC80 (Phytophthora infestans) [µg/mL] | EC80 (Plasmopara viticola) [µg/mL]
1 | C#CCOc1ccc(CCNC(=O)C(NS(=O)(=O)N(C)C)c2ccc(OC)cc2)cc1OC (stereo not given) | 8 (≈ 16.8 µM) | 34.9 (≈ 73.4 µM)
2 | C#CCOc1ccc(CCNC(=O)C(NS(=O)(=O)N(C)C)c2ccc(C)c(C)c2)cc1OC (stereo not given) | 12.2 (≈ 25.8 µM) | 28.7 (≈ 60.6 µM)
3 | C#CCOc1ccc(CCNC(=O)C(OCC#C)c2cc(Cl)cc(Cl)c2Cl)cc1OC (stereo not given) | > 200 | 44.2 (≈ 91.9 µM)
4 | C#CCOc1ccc(CCNC(=O)C(OCC#C)c2ccc3c(c2)Cc2ccccc2-3)cc1OC (stereo not given) | 4.8 (≈ 10.3 µM) | 19.3 (≈ 41.5 µM)
5 | C#CCOc1ccc(CCNC(=O)C(OCC#C)c2cccs2)cc1OC (stereo not given) | 2.1 (≈ 5.48 µM) | 1.4 (≈ 3.65 µM)
6 | C#CCOc1ccc(CCNC(=O)C(OCC#C)c2cc(F)c(F)c(F)c2)cc1OC (stereo not given) | 26.2 (≈ 60.7 µM) | 19.7 (≈ 45.7 µM)
7 | C#CCOc1ccc(CCNC(=O)C(NS(=O)(=O)N(C)C)c2ccc(SC)cc2)cc1OC (stereo not given) | 34.9 (≈ 71 µM) | 16.2 (≈ 33 µM)
8 | C#CCOc1ccc(CCNC(=O)C(OCC#C)c2cccc(Cl)c2Cl)cc1OC (stereo not given) | 168 (≈ 377 µM) | 25.5 (≈ 57.1 µM)
9 | C#CCOc1ccc(CCNC(=O)C(CC2=C(C)CCCC2(C)C)OCC#C)cc1OC (stereo not given) | 51.4 (≈ 117 µM) | 124 (≈ 283 µM)
10 | C#CCOc1ccc(CCNC(=O)C(OCC#C)c2ccc(Br)cc2F)cc1OC (stereo not given) | 5.3 (≈ 11.2 µM) | 1.8 (≈ 3.79 µM)
11 | C#CCOc1ccc(CCNC(=O)C(NS(=O)(=O)N(C)C)c2ccc(CC)cc2)cc1OC (stereo not given) | 2.6 (≈ 5.49 µM) | 5.1 (≈ 10.8 µM)
12 | C#CCOc1ccc(CCNC(=O)C(NS(=O)(=O)N(C)C)c2cccc(C)c2)cc1OC (stereo not given) | 150 (≈ 326 µM) | 116 (≈ 253 µM)
13 | C#CCOc1ccc(CCNC(=O)C(OCC#C)c2ccc(F)cc2)cc1OC (stereo not given) | 1.8 (≈ 4.55 µM) | 3.4 (≈ 8.6 µM)
14 | C#CCOc1ccc(CCNC(=O)C(OCC#C)c2ccc(CC)cc2)cc1OC (stereo not given) | 7.5 (≈ 18.5 µM) | 3.1 (≈ 7.64 µM)
15 | C#CCOc1ccc(CCNC(=O)C(OCC#C)c2ccc(F)cc2F)cc1OC (stereo not given) | 4.6 (≈ 11.1 µM) | 5 (≈ 12.1 µM)
16 | C#CCOc1ccc(CCNC(=O)C(OCC#C)c2cccc(Br)c2)cc1OC (stereo not given) | 4.9 (≈ 10.7 µM) | 4.9 (≈ 10.7 µM)
17 | C#CCOc1ccc(CCNC(=O)C(NS(=O)(=O)N(C)C)c2ccc(Br)cc2)cc1OC (stereo not given) | 7.8 (≈ 14.9 µM) | 39.4 (≈ 75.1 µM)
18 | C#CCOc1ccc(CCNC(=O)C(COc2ccc(C)cc2)OCC#C)cc1OC (stereo not given) | 0.1 (≈ 0.237 µM) | 1.8 (≈ 4.27 µM)
19 | C#CCOc1ccc(CCNC(=O)C(COc2ccc(Cl)cc2)OCC#C)cc1OC (stereo not given) | 0.02 (≈ 0.0453 µM) | 0.6 (≈ 1.36 µM)
20 | C#CCOc1ccc(CCNC(=O)C(NS(=O)(=O)N(C)C)c2ccc(Cl)cc2)cc1OC (stereo not given) | 10.6 (≈ 22.1 µM) | 13.8 (≈ 28.8 µM)

Row | Compound | EC80 (Phytophthora infestans) [µg/mL] | EC80 (Plasmopara viticola) [µg/mL]
21 | C#CCOc1ccc(CCNC(=O)C(OCC#C)c2cccc(F)c2)cc1OC (stereo not given) | 10.2 (≈ 25.8 µM) | 1.8 (≈ 4.55 µM)
22 | C#CCOc1ccc(CCNC(=O)C(OCC#C)c2cccc(OC)c2)cc1OC (stereo not given) | 46.2 (≈ 113 µM) | 1.7 (≈ 4.17 µM)
23 | C#CCOc1ccc(CCNC(=O)C(NS(=O)(=O)N(C)C)c2ccc(F)c(Cl)c2)cc1OC (stereo not given) | 186 (≈ 374 µM) | 59.8 (≈ 120 µM)
24 | C#CCOc1ccc(CCNC(=O)C(NS(=O)(=O)N(C)C)c2ccc(F)c(F)c2)cc1OC (stereo not given) | 110 (≈ 228 µM) | 46.3 (≈ 96.2 µM)
25 | C#CCOc1ccc(CCNC(=O)C(NS(=O)(=O)N(C)C)c2ccc(CCC)cc2)cc1OC (stereo not given) | 3.1 (≈ 6.36 µM) | 16.7 (≈ 34.2 µM)
26 | C#CCOc1ccc(CCNC(=O)C(NS(=O)(=O)N(C)C)c2ccc(C(C)C)cc2)cc1OC (stereo not given) | 26.2 (≈ 53.7 µM) | 14.6 (≈ 29.9 µM)
27 | C#CCOc1ccc(CCNC(=O)C(NS(=O)(=O)N(C)C)c2ccc(Cl)c(Cl)c2)cc1OC (stereo not given) | 19.2 (≈ 37.3 µM) | 51.5 (≈ 100 µM)
28 | C#CCOc1ccc(CCNC(=O)C(OCC#C)c2ccccc2)cc1OC (stereo not given) | 0.5 (≈ 1.32 µM) | 1.3 (≈ 3.44 µM)
29 | C#CCOc1ccc(CCNC(=O)C(NS(=O)(=O)N(C)C)c2ccc(F)cc2)cc1OC (stereo not given) | 45.7 (≈ 98.6 µM) | 78.3 (≈ 169 µM)
30 | C#CCOc1ccc(CCNC(=O)C(OCC#C)C2CCCCC2)cc1OC (stereo not given) | 47.6 (≈ 124 µM) | 5.3 (≈ 13.8 µM)
31 | C#CCOc1ccc(CCNC(=O)C(OCC#C)c2ccc(C)c(Cl)c2)cc1OC (stereo not given) | 2.4 (≈ 5.63 µM) | 1.5 (≈ 3.52 µM)
32 | C#CCOc1ccc(CCNC(=O)C(OCC#C)c2ccc(C=C)cc2)cc1OC (stereo not given) | 3.3 (≈ 8.18 µM) | 2 (≈ 4.96 µM)
33 | C#CCOc1ccc(CCNC(=O)C(OCC#C)c2ccc(Cl)c(Cl)c2)cc1OC (stereo not given) | 4.8 (≈ 10.8 µM) | 3.4 (≈ 7.62 µM)
34 | C#CCOc1ccc(CCNC(=O)C(OCC#C)c2ccc(Br)cc2)cc1OC (stereo not given) | 3.4 (≈ 7.45 µM) | 2.6 (≈ 5.7 µM)
35 | C#CCOc1ccc(CCNC(=O)C(OCC#C)c2ccc(C)cc2)cc1OC (stereo not given) | 9.7 (≈ 24.8 µM) | 5.2 (≈ 13.3 µM)
36 | C#CCOc1ccc(CCNC(=O)C(OCC#C)c2ccc3c(c2)OCCO3)cc1OC (stereo not given) | 16.7 (≈ 38.3 µM) | 2.2 (≈ 5.05 µM)
37 | C#CCOc1ccc(CCNC(=O)C(COCc2ccccc2)OCC#C)cc1OC (stereo not given) | 0.3 (≈ 0.712 µM) | 20.4 (≈ 48.4 µM)
38 | C#CCOc1ccc(CCNC(=O)C(OCC#C)c2cccc(Cl)c2)cc1OC (stereo not given) | 3.7 (≈ 8.98 µM) | 2.4 (≈ 5.83 µM)
39 | C#CCOc1ccc(CCNC(=O)C(NS(=O)(=O)N(C)C)c2ccc(C(F)(F)F)cc2)cc1OC (stereo not given) | 3.4 (≈ 6.62 µM) | 5.8 (≈ 11.3 µM)
40 | C#CCOc1ccc(CCNC(=O)C(OCC#C)c2ccc(CCCC)cc2)cc1OC (stereo not given) | 25.9 (≈ 59.7 µM) | 10.4 (≈ 24 µM)

Row | Compound | EC80 (Phytophthora infestans) [µg/mL] | EC80 (Plasmopara viticola) [µg/mL]
41 | C#CCOc1ccc(CCNC(=O)C(OCC#C)c2cccc(C(F)(F)F)c2)cc1OC (stereo not given) | 5 (≈ 11.2 µM) | 3.8 (≈ 8.53 µM)
42 | C#CCOc1ccc(CCNC(=O)C(OCC#C)c2ccc(SC)cc2)cc1OC (stereo not given) | 7.6 (≈ 17.9 µM) | 5.3 (≈ 12.5 µM)
43 | C#CCOc1ccc(CCNC(=O)C(NS(=O)(=O)N(C)C)c2ccc(OCC)cc2)cc1OC (stereo not given) | 24.7 (≈ 50.4 µM) | 35 (≈ 71.5 µM)
44 | C#CCOc1ccc(CCNC(=O)C(Cc2ccc(Cl)cc2)OCC#C)cc1OC (stereo not given) | 26.3 (≈ 61.7 µM) | 18.6 (≈ 43.7 µM)
45 | C#CCOc1ccc(CCNC(=O)C(OCC#C)c2ccc(C)c(C)c2)cc1OC (stereo not given) | 3.2 (≈ 7.89 µM) | 1.6 (≈ 3.95 µM)
46 | C#CCOc1ccc(CCNC(=O)C(OCC#C)c2ccc(CCC)cc2)cc1OC (stereo not given) | 4.4 (≈ 10.5 µM) | 1.7 (≈ 4.05 µM)
47 | C#CCOc1ccc(CCNC(=O)C(OCC#C)c2ccc(C(F)(F)F)cc2)cc1OC (stereo not given) | 8 (≈ 18 µM) | 11.6 (≈ 26 µM)
48 | C#CCOc1ccc(CCNC(=O)C(OCC#C)c2ccccc2Cl)cc1OC (stereo not given) | 81.1 (≈ 197 µM) | > 200
49 | C#CCOc1ccc(CCNC(=O)C(OCC#C)c2ccc(COC)cc2)cc1OC (stereo not given) | 2.6 (≈ 6.17 µM) | 13.8 (≈ 32.7 µM)
50 | C#CCOc1ccc(CCNC(=O)C(OCC#C)c2cc(C)cc(C)c2)cc1OC (stereo not given) | 41.9 (≈ 103 µM) | 56.4 (≈ 139 µM)
51 | C#CCOc1ccc(CCNC(=O)C(NS(=O)(=O)N(C)C)c2ccccc2C)cc1OC (stereo not given) | > 200 | > 200
52 | C#CCOc1ccc(CCNC(=O)C(OCC#C)c2cccc(C)c2)cc1OC (stereo not given) | 6.4 (≈ 16.3 µM) | 1.7 (≈ 4.34 µM)
53 | C#CCOc1ccc(CCNC(=O)C(OCC#C)c2ccc(OC)cc2)cc1OC (stereo not given) | 2.3 (≈ 5.64 µM) | 1.6 (≈ 3.93 µM)
54 | C#CCOc1ccc(CCNC(=O)C(NS(=O)(=O)N(C)C)c2ccc(C)cc2)cc1OC (stereo not given) | 2.5 (≈ 5.44 µM) | 3.2 (≈ 6.96 µM)
55 | C#CCOc1ccc(CCNC(=O)C(NS(=O)(=O)N(C)C)c2ccc(OC(F)(F)F)cc2)cc1OC (stereo not given) | 18.8 (≈ 35.5 µM) | 46.4 (≈ 87.6 µM)
56 | C#CCOc1ccc(CCNC(=O)C(OCC#C)c2ccc(C(C)C)cc2)cc1OC (stereo not given) | 6.1 (≈ 14.5 µM) | 2.8 (≈ 6.67 µM)
57 | C#CCOc1ccc(CCNC(=O)C(NS(=O)(=O)N(C)C)c2ccccc2)cc1OC (stereo not given) | 81.2 (≈ 182 µM) | 28.5 (≈ 64 µM)
58 | C#CCOc1ccc(CCNC(=O)C(NS(=O)(=O)N(C)C)c2ccc(C(C)(C)C)cc2)cc1OC (stereo not given) | 143 (≈ 285 µM) | 20.2 (≈ 40.3 µM)
59 | C#CCOc1ccc(CCNC(=O)C(OCC#C)c2cccnc2)cc1OC (stereo not given) | 186 (≈ 492 µM) | > 200
60 | C#CCOc1ccc(CCNC(=O)C(OCC#C)c2ccc(Cl)cc2)cc1OC (stereo not given) [MANDIPROPAMID] | 0.1 (≈ 0.243 µM) | 1.2 (≈ 2.91 µM)
